For data set [1], the system named is Staphylococcus epidermidis. Nature of the data set: The antibacterial activity was evaluated as minimal inhibitory concentration (MIC) against Staphylococcus epidermis 3519. It is filed as functional. The essentials:
(§1)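 Twofold agar dilution of compound in 10 mL brain heart infusion agar. Organisms grown 24 h, diluted 1/100, inoculum applied by multipoint replicator. Plates incubated at 35 °C (24 h per table footnote; 25 h per methods). MIC read as lowest inhibiting concentration, μg/mL. Ristocetin run as standard.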

Data set [2] concerns Enterococcus faecalis. Nature of the data set: The antibacterial activity was evaluated as minimal inhibitory concentration (MIC) against Streptococcus faecalis 10541. It is filed as functional. The essentials:
as §1

The nature of data set [3]: Association constant was evaluated towards synthetic peptidoglycan analogue Ac2-Lys-D-Ala-D-Ala. It is filed as ADME. The essentials: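 Differential UV spectroscopy in tandem cells, 2 cm total path. Antibiotic at 50 μg/mL in 20 mM sodium citrate buffer pH 5.1, with 10% methanol for poorly water-soluble compounds. Ac2-Lys-D-Ala-D-Ala peptide added stepwise. Absorbance change followed at the wavelength of maximal change, and the association constant K_A derived from it.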

The test system of data set [4] is Staphylococcus aureus. Nature of the data set: The antibacterial activity was evaluated as minimal inhibitory concentration (MIC) against Staphylococcus aureus Smith. It is filed as functional. Put shortly:
as §1

Data set [5] has as its system Streptococcus pyogenes. Nature of the data set: The antibacterial activity was evaluated as minimal inhibitory concentration (MIC) against Streptococcus pyogenes C203. It is filed as functional. The essentials:
as §1

≈ marks a conversion by molar mass, not a printed value.

By MIC is commonly meant the lowest concentration found to suppress growth. Low readings indicate inhibition by little substance, high ones a need for much substance.

On to `COC(=O)[C@H]1NC(=O)[C@H]2NC(=O)[C@H](NC(=O)[C@@H]3NC(=O)[C@H]4NC(=O)[C@H](NC(=O)[C@H](N)c5ccc(O)c(c5)Oc5cc4cc(O)c5C)[C@H](O)c4ccc(cc4)Oc4cc3cc(c4O[C@H]3O[C@H](CO[C@H]4O[C@H](C)[C@@H](O)[C@@H](O)[C@@H]4O)[C@H](O)[C@H](O)[C@H]3O[C@H]3O[C@@H](CO)[C@@H](O)[C@@H](O)[C@H]3O[C@H]3OC[C@@H](O)[C@@H](O)[C@H]3O)Oc3ccc(cc3)[C@H]2O[C@@H]2C[C@@H](N)[C@@H](O)[C@@H](C)O2)c2ccc(O)c(c2)-c2c(O[C@@H]3O[C@H](CO)[C@@H](O)[C@@H](O)[C@@H]3O)cc(O)cc21`, for which the MIC in data set [1] is 25 µg/mL (≈ 12.1 µM); in data set [2], 6.2 µg/mL (≈ 3 µM); in data set [4], 12.5 µg/mL (≈ 6.04 µM); in data set [5], 1.56 µg/mL (≈ 0.754 µM). Further, the “K A” value in data set [3] was 600000 M⁻¹.
For `COC(=O)[C@H]1NC(=O)C2NC(=O)[C@H](NC(=O)[C@@H]3NC(=O)[C@H]4NC(=O)[C@H](NC(=O)[C@@H](NC(C)=O)c5ccc(O)c(c5)Oc5cc4cc(O)c5C)[C@H](O)c4ccc(cc4)Oc4cc3cc(c4O)Oc3ccc(cc3)C2O)c2ccc(O)c(c2)-c2c(O)cc(O)cc21` (stereo not given in full), the MIC turned out to be 6.2 µg/mL (≈ 5.1 µM) in data set [1], 6.2 µg/mL (≈ 5.1 µM) in data set [2], 6.2 µg/mL (≈ 5.1 µM) in data set [4] and 3.1 µg/mL (≈ 2.55 µM) in data set [5]. Further, in data set [3], the “K A” value came to 140000 M⁻¹.
With `COC(=O)[C@H]1NC(=O)C2NC(=O)[C@H](NC(=O)[C@@H]3NC(=O)[C@H]4NC(=O)[C@H](NC(=O)[C@@H](N)c5ccc(O)c(c5)Oc5cc4cc(O)c5C)[C@H](O)c4ccc(cc4)Oc4cc3cc(c4O)Oc3ccc(cc3)C2O)c2ccc(O)c(c2)-c2c(O)cc(O)cc21` (stereo not given in full), the MIC in data set [1], in data set [2], in data set [4] and in data set [5] was 3.1 µg/mL (≈ 2.64 µM) in each case. In data set [3], the “K A” value turned out to be 670000 M⁻¹.
For `COC(=O)[C@H]1NC(=O)C2NC(=O)[C@H](NC(=O)[C@@H]3NC(=O)[C@H]4NC(=O)[C@H](NC(=O)[C@H](N)c5ccc(O)c(c5)Oc5cc4cc(O)c5C)[C@H](O)c4ccc(cc4)Oc4cc3cc(c4O)Oc3ccc(cc3)C2O)c2ccc(O)c(c2)-c2c(O)cc(O)cc21` (stereo not given in full), the MIC in data set [1] was 50 µg/mL (≈ 42.6 µM); in data set [2], 50 µg/mL (≈ 42.6 µM); in data set [4] it was 25 µg/mL (≈ 21.3 µM); in data set [5] it was 25 µg/mL (≈ 21.3 µM). Besides, in data set [3], the “K A” value came out at 20000 M⁻¹.
For `COC(=O)[C@H]1NC(=O)C2NC(=O)[C@H](NC(=O)[C@@H]3NC(=O)[C@H]4NC(=O)[C@H](NC(=O)[C@H](O)c5ccc(O)c(c5)Oc5cc4cc(O)c5C)[C@H](O)c4ccc(cc4)Oc4cc3cc(c4O)Oc3ccc(cc3)C2O)c2ccc(O)c(c2)-c2c(O)cc(O)cc21` (stereo not given in full), the MIC came out at 12.5 µg/mL (≈ 10.6 µM) in data set [1], 6.2 µg/mL (≈ 5.28 µM) in data set [2], 12.5 µg/mL (≈ 10.6 µM) in data set [4] and 6.2 µg/mL (≈ 5.28 µM) in data set [5]. In data set [3], the “K A” value amounted to 150000 M⁻¹.
In the case of `COC(=O)[C@H]1NC(=O)C2NC(=O)[C@H](NC(=O)[C@@H]3NC(=O)[C@H]4NC(=O)[C@H](NC(=O)C(=O)c5ccc(O)c(c5)Oc5cc4cc(O)c5C)[C@H](O)c4ccc(cc4)Oc4cc3cc(c4O)Oc3ccc(cc3)C2O)c2ccc(O)c(c2)-c2c(O)cc(O)cc21` (stereo not given in full), the MIC was 12.5 µg/mL (≈ 10.7 µM) in data set [1], 12.5 µg/mL (≈ 10.7 µM) in data set [2], 6.2 µg/mL (≈ 5.29 µM) in data set [4] and 3.1 µg/mL (≈ 2.64 µM) in data set [5]. The “K A” value in data set [3] stood at 560000 M⁻¹.
On to `COC(=O)[C@H]1NC(=O)C2NC(=O)[C@H](NC(=O)[C@@H]3NC(=O)[C@H]4NC(=O)[C@H](NC(=O)/C(=N/O)c5ccc(O)c(c5)Oc5cc4cc(O)c5C)[C@H](O)c4ccc(cc4)Oc4cc3cc(c4O)Oc3ccc(cc3)C2O)c2ccc(O)c(c2)-c2c(O)cc(O)cc21` (stereo not given in full), for which the MIC in data set [1] worked out at 3.1 µg/mL (≈ 2.61 µM); in data set [2], 3.1 µg/mL (≈ 2.61 µM); in data set [4], 3.1 µg/mL (≈ 2.61 µM); in data set [5], 1.56 µg/mL (≈ 1.31 µM). The “K A” value in data set [3] amounted to 960000 M⁻¹.

The values are drawn from ChEMBL document CHEMBL1123055, “Preparation of biologically active ristocetin derivatives: replacements of the 1'-amino group” (J Med Chem, 1985).
